# Calls of active or inactive are those of the source. No cut-off for these calls is given here.
# Columns and labels:
# [1] = target: T1, NAD-dependent protein deacetylase sirtuin-1 (Homo sapiens) (UniProt Q96EB6); assay: Inhibition of human N-terminal His-tagged SIRT1 expressed in Escherichia coli at 50 uM using p53 (Arg-His-Lys-Lys(Ac)) (379 to 382 residues) as substrate incubated for 3 hrs measured up to 30 mins by fluorescence assay relative to control
# T1 sequence (whole entry): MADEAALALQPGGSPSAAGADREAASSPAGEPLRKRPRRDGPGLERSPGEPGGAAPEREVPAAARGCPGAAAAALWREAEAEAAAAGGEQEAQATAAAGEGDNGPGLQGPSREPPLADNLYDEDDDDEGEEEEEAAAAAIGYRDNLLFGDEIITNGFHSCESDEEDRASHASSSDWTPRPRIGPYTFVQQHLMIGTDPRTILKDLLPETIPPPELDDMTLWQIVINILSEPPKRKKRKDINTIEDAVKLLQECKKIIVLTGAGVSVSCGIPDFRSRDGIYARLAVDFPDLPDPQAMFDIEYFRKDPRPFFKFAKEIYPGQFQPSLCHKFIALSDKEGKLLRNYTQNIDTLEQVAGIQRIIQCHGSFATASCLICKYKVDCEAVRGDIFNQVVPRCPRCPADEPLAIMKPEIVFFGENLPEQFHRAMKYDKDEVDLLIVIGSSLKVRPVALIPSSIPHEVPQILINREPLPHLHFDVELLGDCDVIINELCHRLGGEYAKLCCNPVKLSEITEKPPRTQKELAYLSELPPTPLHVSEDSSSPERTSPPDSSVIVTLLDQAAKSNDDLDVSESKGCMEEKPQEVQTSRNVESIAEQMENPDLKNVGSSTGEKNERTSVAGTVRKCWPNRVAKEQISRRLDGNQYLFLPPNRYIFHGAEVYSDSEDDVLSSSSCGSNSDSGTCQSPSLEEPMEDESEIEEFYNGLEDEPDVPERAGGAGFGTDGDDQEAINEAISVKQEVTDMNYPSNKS
# [2] = target: T2, NAD-dependent protein deacetylase sirtuin-2 (Homo sapiens) (UniProt Q8IXJ6); assay: Inhibition of human N-terminal His-tagged SIRT2 expressed in Escherichia coli at 10 uM using p53 (Gln-Pro-Lys-Lys(Ac)) (317 to 320 residues) as substrate incubated for 3 hrs measured up to 30 mins by fluorescence assay relative to control
# T2 sequence (whole entry): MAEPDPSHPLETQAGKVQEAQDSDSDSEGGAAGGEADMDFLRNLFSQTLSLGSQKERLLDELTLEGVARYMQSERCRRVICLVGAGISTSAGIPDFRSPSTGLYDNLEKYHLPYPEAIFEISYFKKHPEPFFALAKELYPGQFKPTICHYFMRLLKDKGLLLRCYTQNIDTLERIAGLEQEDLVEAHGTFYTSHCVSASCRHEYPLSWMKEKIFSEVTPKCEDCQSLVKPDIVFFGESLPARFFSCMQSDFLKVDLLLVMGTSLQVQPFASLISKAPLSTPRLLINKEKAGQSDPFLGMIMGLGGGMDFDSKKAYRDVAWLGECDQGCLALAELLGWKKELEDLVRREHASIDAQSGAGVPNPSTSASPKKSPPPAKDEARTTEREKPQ
# [3] = target: T2, NAD-dependent protein deacetylase sirtuin-2 (Homo sapiens); assay: Inhibition of human N-terminal His-tagged SIRT2 expressed in Escherichia coli at 50 uM using p53 (Gln-Pro-Lys-Lys(Ac)) (317 to 320 residues) as substrate incubated for 3 hrs measured up to 30 mins by fluorescence assay relative to control
# [4] = target: T1, NAD-dependent protein deacetylase sirtuin-1 (Homo sapiens); assay: Inhibition of SIRT1 in human MCF7 cells assessed as H3K9Ac expression at 0.1 uM measured after 24 hrs by Western blot analysis relative to H3; type: cell-based
# Summary of the method: (§1)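 MCF-7 cells (5×10⁵ per dish) were treated 24 h, lysed in SDS buffer and protein was quantified by BCA. Equal protein was run on 5–20% SDS-PAGE and transferred to PVDF. Blots were probed for H3K9Ac, H3, acetyl-α-tubulin and α-tubulin, then given HRP secondaries and ECL detection. Acetyl/total ratios came from blot optical density.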
# [5] = target: T2, NAD-dependent protein deacetylase sirtuin-2 (Homo sapiens); assay: Inhibition of SIRT2 in human MCF7 cells assessed as accumulation of acetylated-alpha tubulin at 0.1 uM measured after 24 hrs by Western blot analysis relative to alpha-tubulin; type: cell-based; summary of the method: as §1
# [6] = target: T1, NAD-dependent protein deacetylase sirtuin-1 (Homo sapiens); assay: Inhibition of human N-terminal His-tagged SIRT1 expressed in Escherichia coli at 100 uM using p53 (Arg-His-Lys-Lys(Ac)) (379 to 382 residues) as substrate incubated for 3 hrs measured up to 30 mins by fluorescence assay relative to control
# [7] = target: T3, NAD-dependent protein deacetylase sirtuin-3, mitochondrial (Homo sapiens) (UniProt Q9NTG7); assay: Inhibition of human N-terminal His-tagged SIRT3 (102 to 399 residues) expressed in Escherichia coli at 100 uM using p53 (Gln-Pro-Lys-Lys(Ac)) (317 to 320 residues) as substrate incubated for 3 hrs measured up to 30 mins by fluorescence assay relative to control
# T3 sequence (whole entry): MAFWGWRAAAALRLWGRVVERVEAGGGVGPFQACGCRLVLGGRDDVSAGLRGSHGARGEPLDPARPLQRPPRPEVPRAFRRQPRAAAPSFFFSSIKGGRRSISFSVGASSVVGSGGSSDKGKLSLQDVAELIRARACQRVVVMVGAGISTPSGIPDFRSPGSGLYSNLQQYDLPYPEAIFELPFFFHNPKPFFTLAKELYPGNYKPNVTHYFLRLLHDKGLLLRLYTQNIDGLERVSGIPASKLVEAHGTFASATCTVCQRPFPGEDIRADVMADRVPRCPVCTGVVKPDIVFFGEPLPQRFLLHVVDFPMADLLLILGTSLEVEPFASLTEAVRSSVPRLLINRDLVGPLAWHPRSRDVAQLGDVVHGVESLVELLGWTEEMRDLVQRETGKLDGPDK
# [8] = target: NAD-dependent protein deacylase sirtuin-5, mitochondrial (Homo sapiens) (UniProt Q9NXA8); assay: Inhibition of human N-terminal His-tagged SIRT5 (37 to 310 residues) expressed in Escherichia coli at 100 uM using flour de lys succinyl as substrate incubated for 3 hrs measured up to 30 mins by fluorescence assay relative to control
# Chain of NAD-dependent protein deacylase sirtuin-5, mitochondrial (Homo sapiens) (Q9NXA8 37-310 limits assumed): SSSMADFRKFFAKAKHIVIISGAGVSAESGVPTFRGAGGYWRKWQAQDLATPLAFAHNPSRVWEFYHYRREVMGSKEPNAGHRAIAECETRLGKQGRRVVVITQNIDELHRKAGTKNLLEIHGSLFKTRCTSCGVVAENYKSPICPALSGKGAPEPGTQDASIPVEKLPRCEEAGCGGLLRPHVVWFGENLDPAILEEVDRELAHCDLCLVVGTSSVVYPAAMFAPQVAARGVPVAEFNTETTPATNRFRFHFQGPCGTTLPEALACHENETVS
# MCF7 [9] = assay: Growth inhibition of human MCF7 cells at 30 uM measured after 72 hrs by AlamarBlue assay relative to control; type: functional; conditions: MCF7, 72 h, read-out: GI
# Summary of the method: (§2)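 MCF-7 cells in DMEM with 10% FBS were seeded at 1×10³ cells/well. After 24 h at 37°C, 5% CO₂, compound in medium was added at varying concentrations for 72 h. AlamarBlue was then added for 3 h and fluorescence read (ex 540/em 590 nm). Percent growth was calculated from the readings, and GI50 from the dose response. Three independent determinations.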
# N2a = assay: Induction of neurite outgrowth in mouse Neuro2a cells at 0.2 to 2 uM measured after 24 hrs by microscopic analysis; type: functional, cell-based
# Summary of the method: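 N2a cells were plated at 1×10⁴ cells/mL in DMEM with 10% FBS, then switched to DMEM with 2% FBS for differentiation. Compound was added for 24 or 48 h and morphology scored by microscopy. A cell counted as differentiated if it had ≥1 neurite longer than twice the soma diameter; ≥100 cells were counted per condition. Triplicate experiments, mean ± SD, one-way ANOVA with Dunnett's test.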
# MCF7 [10] = assay: Growth inhibition of human MCF7 cells at 15 uM measured after 72 hrs by AlamarBlue assay; type: functional, cell-based; summary of the method: as §2
# MCF7 [11] = assay: Growth inhibition of human MCF7 cells measured after 72 hrs by AlamarBlue assay; type: functional; conditions: MCF7, 72 h; summary of the method: as §2
inhibition [1] [%],inhibition [2] [%],Structure (SMILES),other results
18,59,CN(C)CCNC(=O)c1ccccc1Nc1cccc(OCCc2ccccc2)c1,inhibition [3]: 74%
8,45,CC(C)CCNC(=O)c1ccccc1Nc1cccc(OCCc2ccccc2)c1,inhibition [3]: 70%
13,68,O=C(NO)c1ccccc1Nc1cccc(OCCc2ccccc2)c1,–
17,72,COC(=O)CNC(=O)c1ccccc1Nc1cccc(OCCc2ccccc2)c1,–
2,57,CCCCNC(=O)c1ccccc1Nc1cccc(OCCc2ccccc2)c1,–
8,50,O=C(O)CNC(=O)c1ccccc1Nc1cccc(OCCc2ccccc2)c1,–
10,85,NC(=O)CNC(=O)c1ccccc1Nc1cccc(OCCc2ccccc2)c1,–
6,63,CONC(=O)c1ccccc1Nc1cccc(OCCc2ccccc2)c1,–
9,50,CCCCCNC(=O)c1ccccc1Nc1cccc(OCCc2ccccc2)c1,–
12,77,C#CCNC(=O)c1ccccc1Nc1cccc(OCCc2ccccc2)c1,–
8,58,CCCNC(=O)c1ccccc1Nc1cccc(OCCc2ccccc2)c1,–
12,76,O=C(NCCO)c1ccccc1Nc1cccc(OCCc2ccccc2)c1,–

# Further lines, the compound ahead of its results:
Structure (SMILES),inhibition [1] [%],inhibition [2] [%],other results
CC(C)(C)OC(=O)NCCNC(=O)c1ccccc1Nc1cccc(OCCc2ccccc2)c1,11,77,–
O=C(CCCCCCC(=O)Nc1ccccc1)NO,–,–,fold change (FC) [4]: 1.3; fold change (FC) [5]: 1.61
O=C(Nc1ccccc1)c1ccccc1Nc1cccc(OCCc2ccccc2)c1,9,44,–
CCN(CC)C(=O)c1ccccc1Nc1cccc(OCCc2ccccc2)c1,11,61,–
Cc1cc(C)nc(SCC(=O)Oc2cccc(Nc3ccccc3C(N)=O)c2)n1,7,26,–
O=C(O)c1ccccc1Nc1cccc(OCCc2ccccc2)c1,2.5,12,–
CC(C)(C)OC(=O)NCCCCCNC(=O)CNC(=O)c1ccccc1Nc1cccc(OCCc2ccccc2)c1,14,83,–
O=C(NOC1CCCCO1)c1ccccc1Nc1cccc(OCCc2ccccc2)c1 (stereo not drawn),8,54,–
O=C(NC1CCCCC1)c1ccccc1Nc1cccc(OCCc2ccccc2)c1,15,28,–
O=C(NCc1ccccc1)c1ccccc1Nc1cccc(OCCc2ccccc2)c1,12,70,–
NC(=O)Cc1ccccc1Nc1cccc(OCCc2ccccc2)c1,19,68,–
NC(=O)c1ccccc1Nc1cccc(OCCc2ccc3ccccc3c2)c1,7,75,–
O=C(NC1CCN(Cc2ccccc2)CC1)c1ccccc1Nc1cccc(OCCc2ccccc2)c1,8,56,–
CC(C)(C)OC(=O)NCCCNC(=O)c1ccccc1Nc1cccc(OCCc2ccccc2)c1,4,57,–
NC(=O)c1ccccc1Nc1cccc(OCCc2ccccc2)c1,12,90,inhibition [6]: 17%; inhibition [7]: 17%; inhibition [8]: 8%; inhibition of growth at 30 µM (MCF7 [9]): 30%; Activity (N2a): Active
O=C(NCCc1ccccc1)c1ccccc1Nc1cccc(OCCc2ccccc2)c1,5,46,–
C[C@H](NC(=O)c1ccccc1Nc1cccc(OCCc2ccccc2)c1)C(N)=O,15,81,–
CCCCCCCCCCCCCC(=S)NCCCC[C@H](NC(=O)OCc1ccccc1)C(=O)Nc1ccccc1,–,–,growth inhibition (GI) (MCF7 [10]): Active; Activity (N2a): Active
C[C@H](NC(=O)[C@H](CCCCNC(=S)CNC(=O)c1ccccc1Nc1cccc(OCCc2ccccc2)c1)NC(=O)OCc1ccccc1)C(N)=O,–,–,GI50 (MCF7 [11]): 8.43 µM; Activity (N2a): Active
O=C(c1ccccc1Nc1cccc(OCCc2ccccc2)c1)N1CCOCC1,4,71,–
CC(C)(C)OC(=O)NCCCCNC(=O)CNC(=O)c1ccccc1Nc1cccc(OCCc2ccccc2)c1,23,83,–
